Experimental data: ChEMBL document CHEMBL4334504 (J Med Chem, 2019)
Values after ≈ are worked out from the molar mass of the structure shown.

Assays:
Clostridioides difficile [1] = experiment: Antibacterial activity against Clostridium difficile 4118 ATCC BAA 1870 assessed as bacterial growth inhibition incubated for 48 hrs under anaerobic condition by CLSI protocol-based assay; type: functional; details: 4118 ATCC BAA 1870, 48 h
Procedure, shortened: (§1)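 Broth microdilution following CLSI guidance. Strains pre-grown anaerobically on BHIS agar (BHI plus yeast extract, vitamin K1, hemin) at 37 °C for 48 h. ~10^5 CFU/mL in BHIS broth added to serial compound dilutions. Incubated anaerobically at 37 °C for 48 h. MIC is the lowest concentration showing visible growth inhibition.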

Clostridioides difficile [2] = experiment: Antibacterial activity against Clostridium difficile VPI 10463 ATCC 43255 assessed as bacterial growth inhibition incubated for 48 hrs under anaerobic condition by CLSI protocol based assay; type: functional; details: ATCC 43255 VPI 10463, 48 h; procedure, shortened: as §1
Escherichia coli = experiment: Effect on growth of Escherichia coli ATCC 25922 assessed as bacterial growth inhibition measured after 16 to 18 hrs by CLSI method; type: organism-based; details: in vivo
Procedure, shortened: (§2)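 CLSI microdilution. Colonies from TSA (16-20 h, 37 °C) suspended in PBS to 0.5 McFarland, then diluted in TSB to ~10^5 CFU/mL. Incubated with serial compound dilutions for 16-20 h at 37 °C. MIC is the lowest concentration inhibiting growth.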

Enterobacter cloacae = experiment: Effect on growth of Enterobacter cloacae ATCC BAA 1143 assessed as bacterial growth inhibition measured after 16 to 18 hrs grown in tryptic soy medium by CLSI method; type: organism-based; details: in vivo; procedure, shortened: as §2
Bifidobacterium bifidum = experiment: Effect on growth of Bifidobacterium bifidum 212A ATCC 11863 measured after 48 hrs in anerobic conditions by CLSI method; type: organism-based; details: in vivo
[3] = Effect on growth of Lactobacillus crispatus JV-V01 HM 103 measured after 48 hrs in 5% CO2 by CLSI method; details: lactobacillus crispatus jv-v01, 48 h
[4] = test system: Lacticaseibacillus paracasei; experiment: Effect on growth of Lactobacillus casei ATCC 334 measured after 48 hrs in 5% CO2 by CLSI method
[5] = Effect on growth of Lactobacillus gasseri EX336960VC03 HM 400 measured after 48 hrs in 5% CO2 by CLSI method; details: lactobacillus gasseri ex336960vc03, 48 h
HRT-18 cell line = experiment: Cytotoxicity against human HRT18 cells at > 256 uM measured after 2 hrs by MTS assay; type: cell-based; details: hrt-18, 2 h
Caco-2 = experiment: Cytotoxicity against human Caco2 cells at > 256 uM measured after 2 hrs by MTS assay; type: cell-based; details: caco-2, 2 h
Vero = experiment: Cytotoxicity against African green monkey Vero cells at > 256 uM measured after 2 hrs by MTS assay; type: cell-based; details: chlorocebus sabaeus

Compound | MIC (Clostridioides difficile [1]) [µM] | MIC (Clostridioides difficile [2]) [µM] | also measured
Cc1nc2c(F)cccc2c(=O)[nH]1 | > 718 | > 718 | 
GENTAMICIN |  |  | MIC (Escherichia coli): 8 µM; MIC (Enterobacter cloacae): <= 1 uM
Cc1nc2c([N+](=O)[O-])csc2c(=O)n1Cc1ccccc1[N+](=O)[O-] | 23 (≈ 7.97 µg/mL) | 23 (≈ 7.97 µg/mL) | 
Cc1nc2c([N+](=O)[O-])csc2c(=O)n1-c1ccc(C(C)C)cc1 | > 389 | > 389 | 
O=c1c2scc([N+](=O)[O-])c2nc(/C=C/c2ccc(F)cc2)n1Cc1ccccc1 | 157 (≈ 64 µg/mL) | 157 (≈ 64 µg/mL) | 
COc1ccc(/C=C/c2nc3c([N+](=O)[O-])csc3c(=O)[nH]2)cc1 | 12 (≈ 3.95 µg/mL) | 12 (≈ 3.95 µg/mL) | 
Cc1nc2c([N+](=O)[O-])csc2c(=O)n1Cc1cccc([N+](=O)[O-])c1 | 23 (≈ 7.97 µg/mL) | 23 (≈ 7.97 µg/mL) | 
O=c1[nH]c(-c2cccc([N+](=O)[O-])c2)nc2c([N+](=O)[O-])csc12 | 50 (≈ 15.9 µg/mL) | 50 (≈ 15.9 µg/mL) | 
Cc1nc2c([N+](=O)[O-])csc2c(=O)n1CC(=O)Nc1ccccc1 | 46 (≈ 15.8 µg/mL) | 23 (≈ 7.92 µg/mL) | 
Cc1nc(Nc2ccccc2)c2scc([N+](=O)[O-])c2n1 | 28 (≈ 8.02 µg/mL) | 14 (≈ 4.01 µg/mL) | 
Cc1nc2c([N+](=O)[O-])scc2c(=O)[nH]1 | 38 (≈ 8.03 µg/mL) | 38 (≈ 8.03 µg/mL) | MIC (Escherichia coli): > 700 µM; MIC (Bifidobacterium bifidum): > 700 µM; MIC (Enterobacter cloacae): > 700 µM; MIC [3]: > 700 µM; MIC [4]: > 700 µM; MIC [5]: > 700 µM
Cc1ncc([N+](=O)[O-])n1CCO [METRONIDAZOLE] | 0.7 (≈ 0.12 µg/mL) | 1.5 (≈ 0.257 µg/mL) | MIC (Bifidobacterium bifidum): > 1496 µM; MIC [3]: > 1496 µM; MIC [4]: 47 µM (≈ 8.04 µg/mL); MIC [5]: > 1496 µM
O=c1[nH]c(/C=C/c2cccc(F)c2)nc2c([N+](=O)[O-])csc12 | 13 (≈ 4.12 µg/mL) | 13 (≈ 4.12 µg/mL) | 
Cc1nc2ncccc2c(=O)[nH]1 | > 794 | > 794 | 
Cc1nc2c([N+](=O)[O-])csc2c(=O)n1CC(=O)O | > 475 | > 475 | 
Cc1nc2c([N+](=O)[O-])csc2c(=O)n1-c1ccc(-c2ccccc2)cc1 | 352 (≈ 128 µg/mL) | 176 (≈ 64 µg/mL) | 
CN[C@H](CC(C)C)C(=O)N[C@H]1C(=O)N[C@@H](CC(N)=O)C(=O)N[C@H]2C(=O)N[C@H]3C(=O)N[C@H](C(=O)N[C@H](C(=O)O)c4cc(O)cc(O)c4-c4cc3ccc4O)[C@H](O)c3ccc(c(Cl)c3)Oc3cc2cc(c3O[C@@H]2O[C@H](CO)[C@@H](O)[C@H](O)[C@H]2O[C@H]2C[C@](C)(N)[C@H](O)[C@H](C)O2)Oc2ccc(cc2Cl)[C@H]1O [VANCOMYCIN] | 0.7 (≈ 1.01 µg/mL) | 0.3 (≈ 0.435 µg/mL) | MIC [3]: <= 1 uM; MIC [5]: <= 1 uM
O=c1[nH]c(-c2ccccc2)nc2ccsc12 | > 560 | > 560 | 
O=[N+]([O-])c1csc2c(Cl)nc(/C=C/c3ccc(F)cc3)nc12 | 95 (≈ 31.9 µg/mL) | 95 (≈ 31.9 µg/mL) | 
Cc1nc2c([N+](=O)[O-])cccc2c(=O)[nH]1 | 312 (≈ 64 µg/mL) | 156 (≈ 32 µg/mL) | MIC (Escherichia coli): > 700 µM; MIC (Bifidobacterium bifidum): > 700 µM; MIC (Enterobacter cloacae): > 700 µM; MIC [3]: > 700 µM; MIC [4]: > 700 µM; MIC [5]: > 700 µM
CCc1nc2c([N+](=O)[O-])csc2c(=O)[nH]1 | 35 (≈ 7.88 µg/mL) | 35 (≈ 7.88 µg/mL) | 
O=c1[nH]c(/C=C/c2ccco2)nc2c([N+](=O)[O-])csc12 | 27 (≈ 7.81 µg/mL) | 27 (≈ 7.81 µg/mL) | 
Cc1nc2c([N+](=O)[O-])csc2c(=O)n1Cc1ccccc1 | 7 (≈ 2.11 µg/mL) | 56 (≈ 16.9 µg/mL) | MIC (Escherichia coli): > 850 µM; Activity (HRT-18 cell line): Non-Toxic; MIC (Bifidobacterium bifidum): > 425 µM; MIC (Enterobacter cloacae): > 850 µM; Activity (Caco-2): Non-Toxic; MIC [3]: > 425 µM; MIC [4]: > 425 µM; MIC [5]: > 425 µM; Activity (Vero): Non-Toxic
O=C(O)c1ccc(/C=C/c2nc3c([N+](=O)[O-])csc3c(=O)[nH]2)cc1 | 46 (≈ 15.8 µg/mL) | 184 (≈ 63.2 µg/mL) | 
Cc1nc2c([N+](=O)[O-])csc2c(=O)n1CCc1ccccc1 | 13 (≈ 4.1 µg/mL) | 13 (≈ 4.1 µg/mL) | 
O=C(O)c1ccc(/C=C/c2nc3c([N+](=O)[O-])csc3c(=O)[nH]2)o1 | > 384 | > 384 | 
Cc1nc2cscc2c(=O)[nH]1 | 192 (≈ 31.9 µg/mL) | 768 (≈ 128 µg/mL) | 
